Experiments:
MDR1 (P-gp, ABCB1) [1] = target: T1, MDR1 (P-gp, ABCB1) (Homo sapiens, UniProt P08183); assay: Substrate activity at human MDR1 expressed in MDCK cells assessed as apparent permeability at 1 uM by UPLS-MS/MS analysis; assay type: ADME, cell-based
Outline: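 TransWell assay in CRISPR-Cas9 MDCK cells expressing human MDR1 with endogenous canine MDR1 knocked out (MDCK-hMDR1^cMDR1-ko), grown on filters; apparent permeability measured apical to basolateral.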

MDR1 (P-gp, ABCB1) [2] = target: T1, MDR1 (P-gp, ABCB1); assay: Substrate activity at human MDR1 expressed in MDCK cells assessed as efflux ratio of apparent permeability across basolateral to apical side over apical to basolateral side at 1 uM by UPLS-MS/MS analysis; assay type: ADME, cell-based
[3] = target: Phosphatidylinositol 4,5-bisphosphate 3-kinase catalytic subunit alpha isoform (Homo sapiens, UniProt P42336); assay: Inhibition of alexa fluor 647-labeled kinase tracer 314 binding to recombinant N-terminal His6-tagged p110alpha (unknown origin) by TR-FRET assay
Sequence of Phosphatidylinositol 4,5-bisphosphate 3-kinase catalytic subunit alpha isoform (P42336 whole entry, canonical isoform): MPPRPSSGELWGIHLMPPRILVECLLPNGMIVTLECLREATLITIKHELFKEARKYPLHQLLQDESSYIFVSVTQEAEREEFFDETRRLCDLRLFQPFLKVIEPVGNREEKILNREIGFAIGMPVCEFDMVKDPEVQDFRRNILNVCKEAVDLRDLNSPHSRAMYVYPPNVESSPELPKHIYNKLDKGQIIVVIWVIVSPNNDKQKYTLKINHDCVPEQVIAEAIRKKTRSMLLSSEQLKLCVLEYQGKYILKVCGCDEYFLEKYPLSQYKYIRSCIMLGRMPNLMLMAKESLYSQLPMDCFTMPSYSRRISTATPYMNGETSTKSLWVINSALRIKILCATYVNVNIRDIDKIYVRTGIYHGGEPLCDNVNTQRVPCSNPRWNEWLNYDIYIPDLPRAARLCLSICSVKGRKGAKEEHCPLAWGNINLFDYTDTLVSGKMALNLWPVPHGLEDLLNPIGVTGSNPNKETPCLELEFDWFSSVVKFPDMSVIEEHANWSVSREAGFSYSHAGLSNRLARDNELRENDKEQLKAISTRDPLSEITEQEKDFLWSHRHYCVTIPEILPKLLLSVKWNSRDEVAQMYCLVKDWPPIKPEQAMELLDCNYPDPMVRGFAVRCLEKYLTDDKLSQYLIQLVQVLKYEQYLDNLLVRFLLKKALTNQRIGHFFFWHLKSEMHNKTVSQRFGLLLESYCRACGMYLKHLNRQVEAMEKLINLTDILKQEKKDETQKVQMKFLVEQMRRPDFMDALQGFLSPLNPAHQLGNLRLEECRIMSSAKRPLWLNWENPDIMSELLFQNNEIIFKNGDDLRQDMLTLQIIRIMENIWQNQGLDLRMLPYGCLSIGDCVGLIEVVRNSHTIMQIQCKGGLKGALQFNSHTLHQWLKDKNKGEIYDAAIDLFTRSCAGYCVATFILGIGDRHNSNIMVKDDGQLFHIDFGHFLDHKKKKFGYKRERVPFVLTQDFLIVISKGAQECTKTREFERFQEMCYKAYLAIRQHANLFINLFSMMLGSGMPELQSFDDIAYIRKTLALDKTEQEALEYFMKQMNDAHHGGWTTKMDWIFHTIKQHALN
Outline: (§1)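 LanthaScreen TR-FRET displacement of tracer from the ATP-binding site of recombinant kinase. 10-point 1:4 serial dilution with each concentration in duplicate. IC50 converted to Ki using a factor of 2.05 for mTOR and 9.84 for p110α. Reported as mean ± SD.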

[4] = Inhibition of mTORC2 in human A2058 cells assessed as reduction in PKB phosphorylation at S473 residue incubated for 1 hr by Western blot analysis; assay type: cell-based; details: A2058, 1 h
Outline: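 A2058 melanoma cells were used. mTORC1 activity was read as phospho-S6 ribosomal protein (Ser235/236), and mTORC2 activity as phospho-PKB/Akt (Ser473). IC50 came from a 7-point 1:2 serial dilution, with each concentration measured in triplicate. Data are reported as mean ± SD.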

[5] = target: Serine/threonine-protein kinase mTOR (Homo sapiens, UniProt P42345); assay: Inhibition of alexa fluor 647-labeled kinase tracer 314 binding to recombinant N-terminal GST-fused mTOR (1360 to 2549 residues) (unknown origin) by TR-FRET assay; outline: as §1
mTORC1 = mTORC1 (Homo sapiens, UniProt P42345); assay: Inhibition of mTORC1 in human A2058 cells assessed as reduction in S6 ribosomal protein phosphorylation at Ser235/236 residues incubated for 1 hr by Western blot analysis; assay type: cell-based
Outline: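 A2058 melanoma cells; phospho-S6 (Ser235/236) used as the mTORC1 readout. IC50 from a 7-point 1:2 serial dilution, each concentration in triplicate. Reported as mean ± SD.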

CYP1A1 = target: T2, CYP1A1 (Homo sapiens, UniProt P04798); assay: (§2) Stability of compound assessed as recombinant human CYP1A1 expressed in baculovirus infected insect cells mediated compound metabolism by measuring parent compound remaining at 1 uM preincubated with NADP+ regenerating system for 10 mins followed by enzyme addition and measured after 60 mins by LC-MS analysis; assay type: ADME; details: time 70 min, read-out: Stabilty
T2 sequence (P04798 whole entry): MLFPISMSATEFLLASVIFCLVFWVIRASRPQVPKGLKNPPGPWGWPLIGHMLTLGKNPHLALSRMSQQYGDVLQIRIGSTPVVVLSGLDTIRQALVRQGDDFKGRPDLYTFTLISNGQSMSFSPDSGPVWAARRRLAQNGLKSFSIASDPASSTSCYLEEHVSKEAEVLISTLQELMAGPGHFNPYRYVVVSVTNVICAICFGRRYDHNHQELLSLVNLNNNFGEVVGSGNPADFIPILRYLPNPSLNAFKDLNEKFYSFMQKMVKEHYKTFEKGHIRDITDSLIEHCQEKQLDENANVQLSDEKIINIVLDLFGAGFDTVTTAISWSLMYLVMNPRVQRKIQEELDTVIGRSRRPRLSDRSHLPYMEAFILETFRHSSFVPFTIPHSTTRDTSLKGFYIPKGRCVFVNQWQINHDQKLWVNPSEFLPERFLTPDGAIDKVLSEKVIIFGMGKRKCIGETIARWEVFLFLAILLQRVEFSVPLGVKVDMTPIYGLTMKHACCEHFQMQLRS
Outline: (§3)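 Individual human recombinant CYP isoenzymes; percentage of parent compound remaining after 60 min incubation.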

CYP1A2 = target: T3, CYP1A2 (Homo sapiens, UniProt P05177); assay: as §2, with “CYP1A2” for “CYP1A1”; assay type: ADME; details: time 70 min, read-out: Stabilty; outline: as §3
T3 sequence (P05177 whole entry): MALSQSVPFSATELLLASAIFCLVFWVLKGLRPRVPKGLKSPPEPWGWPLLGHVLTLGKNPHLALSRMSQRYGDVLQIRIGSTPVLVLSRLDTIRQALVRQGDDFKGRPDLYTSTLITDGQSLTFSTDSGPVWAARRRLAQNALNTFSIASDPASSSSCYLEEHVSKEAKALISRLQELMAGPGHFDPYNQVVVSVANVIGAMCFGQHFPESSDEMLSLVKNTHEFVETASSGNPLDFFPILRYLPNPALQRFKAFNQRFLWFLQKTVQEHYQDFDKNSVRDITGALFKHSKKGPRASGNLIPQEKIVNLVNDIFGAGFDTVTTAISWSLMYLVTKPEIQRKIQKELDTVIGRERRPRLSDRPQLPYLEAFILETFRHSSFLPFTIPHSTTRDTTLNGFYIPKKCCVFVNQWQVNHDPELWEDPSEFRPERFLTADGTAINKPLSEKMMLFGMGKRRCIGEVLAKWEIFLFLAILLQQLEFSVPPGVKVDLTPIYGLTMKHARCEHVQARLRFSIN

T1 sequence (P08183 whole entry): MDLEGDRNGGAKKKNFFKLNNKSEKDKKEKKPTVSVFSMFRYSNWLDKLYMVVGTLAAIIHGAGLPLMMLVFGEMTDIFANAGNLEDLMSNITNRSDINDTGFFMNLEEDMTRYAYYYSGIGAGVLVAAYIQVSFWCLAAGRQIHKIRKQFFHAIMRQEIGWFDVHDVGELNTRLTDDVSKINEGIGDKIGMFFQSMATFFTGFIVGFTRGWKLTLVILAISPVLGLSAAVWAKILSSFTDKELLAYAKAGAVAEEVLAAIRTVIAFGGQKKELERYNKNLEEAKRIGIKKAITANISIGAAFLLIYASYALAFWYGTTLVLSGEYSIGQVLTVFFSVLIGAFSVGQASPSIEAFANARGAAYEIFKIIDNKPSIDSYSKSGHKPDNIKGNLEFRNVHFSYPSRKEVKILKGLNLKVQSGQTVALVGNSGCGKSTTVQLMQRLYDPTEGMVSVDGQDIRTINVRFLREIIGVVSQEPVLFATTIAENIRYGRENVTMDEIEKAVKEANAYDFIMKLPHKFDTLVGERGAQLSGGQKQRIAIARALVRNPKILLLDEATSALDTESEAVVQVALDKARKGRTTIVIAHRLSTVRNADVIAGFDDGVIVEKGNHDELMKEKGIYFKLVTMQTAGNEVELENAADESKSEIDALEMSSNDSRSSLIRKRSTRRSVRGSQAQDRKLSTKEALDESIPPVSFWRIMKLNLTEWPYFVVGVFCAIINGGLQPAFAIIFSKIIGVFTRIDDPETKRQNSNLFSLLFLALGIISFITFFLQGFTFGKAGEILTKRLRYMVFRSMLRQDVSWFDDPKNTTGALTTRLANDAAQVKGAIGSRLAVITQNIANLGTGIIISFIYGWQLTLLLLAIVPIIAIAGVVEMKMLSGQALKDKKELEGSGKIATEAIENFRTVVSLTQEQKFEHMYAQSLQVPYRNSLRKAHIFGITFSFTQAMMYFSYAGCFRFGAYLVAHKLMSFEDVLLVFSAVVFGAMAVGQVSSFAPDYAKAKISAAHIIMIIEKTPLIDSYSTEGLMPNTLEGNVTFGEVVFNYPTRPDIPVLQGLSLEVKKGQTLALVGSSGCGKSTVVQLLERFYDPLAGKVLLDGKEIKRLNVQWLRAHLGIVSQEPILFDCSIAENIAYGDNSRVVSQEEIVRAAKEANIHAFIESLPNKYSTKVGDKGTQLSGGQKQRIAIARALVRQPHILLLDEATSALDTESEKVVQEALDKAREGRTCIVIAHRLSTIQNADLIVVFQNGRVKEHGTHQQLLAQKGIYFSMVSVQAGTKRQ

| Compound | Papp A→B at 1 µM (MDR1 (P-gp, ABCB1) [1]) [×10⁻⁶ cm/s] | efflux ratio at 1 µM (MDR1 (P-gp, ABCB1) [2]) | Ki [3] [nM] | IC50 [4] [nM] | Ki [5] [nM] | IC50 (mTORC1) [nM] | remaining at 1 h, 1 µM (CYP1A1) [%] | remaining at 1 h, 1 µM (CYP1A2) [%] |
| --- | --- | --- | --- | --- | --- | --- | --- | --- |
| C[C@@H]1COCCN1c1nc(-c2cnc(N)cn2)nc2c1C[C@@H]1COCCN21 | < 60 | > 20 |  |  |  |  |  |  |
| C[C@@H]1COCCN1c1nc(-c2cnc(N)cc2C(F)F)nc2c1C[C@@H]1COCCN21 |  |  | 232 | 253 | 12 | 67 |  |  |
| C[C@@H]1COCCN1c1nc(-c2cnc(N)nc2C(F)(F)F)nc2c1C[C@@H]1COCCN21 |  |  | 55 | 446 | 249 | 694 |  |  |
| C[C@@H]1COCCN1c1nc(-c2cnc(N)nc2C(F)F)nc2c1C[C@@H]1COCCN21 |  |  | 17 |  | 34 | 119 |  |  |
| C[C@@H]1COCCN1c1nc(-c2nnc(N)s2)nc2c1C[C@@H]1COCCN21 | < 60 | > 20 | 1550 | 135 | 8.2 | 80 |  |  |
| C[C@@H]1COCCN1c1nc(-c2cnc(N)cc2C(F)(F)F)nc2c1C[C@@H]1COCCN21 |  |  | 272 | 1090 | 118 | 776 |  |  |
| C[C@@H]1COCCN1c1nc(-c2cnc(N)c(C(F)(F)F)c2)nc2c1C[C@@H]1COCCN21 |  |  | > 20000 | 549 | 33 | 348 |  |  |
| C[C@@H]1COCCN1c1nc(-c2cnc(N)s2)nc2c1C[C@@H]1COCCN21 | < 60 | > 20 | 2490 | 157 | 15 | 102 | 48 | 87 |
| C[C@@H]1COCCN1c1nc(-c2ccc(N)nn2)nc2c1C[C@@H]1COCCN21 |  |  | 847 | 162 | 11 | 84 |  |  |
| C[C@@H]1COCCN1c1nc(-c2nc(N)ns2)nc2c1C[C@@H]1COCCN21 |  |  | 806 | 512 | 58 | 261 |  |  |

From ChEMBL document CHEMBL4732024, “Second-generation tricyclic pyrimido-pyrrolo-oxazine mTOR inhibitor with predicted blood-brain barrier permeability” (RSC Med Chem, 2021)
